Reference: ChEMBL document CHEMBL2177103, “Discovery of diverse human dihydroorotate dehydrogenase inhibitors as immunosuppressive agents by structure-based virtual screening” (J Med Chem, 2012)
pIC50: −log10 of the molar value.

Key:
[1] = Immunosuppressive activity in ICR mouse B cells assessed as inhibition of LPS-stimulated cell proliferation after 72 hrs by MTT assay; type: functional, cell-based
Jurkat [2] = test: Cytotoxicity against human Jurkat cells after 4 days by MTT assay; type: cell-based; settings: 96 h
[3] = molecular target: Dihydroorotate dehydrogenase (quinone), mitochondrial (Homo sapiens, UniProt Q02127); test: Inhibition of human DHODH expressed in Escherichia coli BL21(DE3) using L-dihydroorotate as substrate after 10 mins by DCIP dye reduction assay
Sequence of Dihydroorotate dehydrogenase (quinone), mitochondrial (Q02127 whole entry): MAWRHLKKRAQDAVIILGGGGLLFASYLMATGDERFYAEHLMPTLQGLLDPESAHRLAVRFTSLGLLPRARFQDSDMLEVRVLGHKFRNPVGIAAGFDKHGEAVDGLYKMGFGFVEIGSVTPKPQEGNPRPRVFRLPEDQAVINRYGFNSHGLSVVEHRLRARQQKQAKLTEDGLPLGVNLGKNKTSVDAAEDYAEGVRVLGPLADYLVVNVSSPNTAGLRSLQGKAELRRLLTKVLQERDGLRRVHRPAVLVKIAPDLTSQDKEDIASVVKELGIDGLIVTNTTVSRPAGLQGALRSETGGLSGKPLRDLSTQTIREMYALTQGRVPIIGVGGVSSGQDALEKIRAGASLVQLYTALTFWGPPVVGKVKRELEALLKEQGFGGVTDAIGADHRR

[4] = Immunosuppressive activity in mouse T cells assessed as inhibition of two way mixed lymphocyte reaction after 4 days by MTT assay; type: functional, cell-based; settings: T-cell, 96 h
[5] = molecular target: T1, Dihydroorotate dehydrogenase (Plasmodium falciparum) (UniProt Q54A96); test: Inhibition of Plasmodium falciparum DHODH expressed in Escherichia coli BL21 (DE3) using L-dihydroorotate as substrate at 10 uM after 10 mins by DCIP dye reduction assay
T1 sequence (whole entry): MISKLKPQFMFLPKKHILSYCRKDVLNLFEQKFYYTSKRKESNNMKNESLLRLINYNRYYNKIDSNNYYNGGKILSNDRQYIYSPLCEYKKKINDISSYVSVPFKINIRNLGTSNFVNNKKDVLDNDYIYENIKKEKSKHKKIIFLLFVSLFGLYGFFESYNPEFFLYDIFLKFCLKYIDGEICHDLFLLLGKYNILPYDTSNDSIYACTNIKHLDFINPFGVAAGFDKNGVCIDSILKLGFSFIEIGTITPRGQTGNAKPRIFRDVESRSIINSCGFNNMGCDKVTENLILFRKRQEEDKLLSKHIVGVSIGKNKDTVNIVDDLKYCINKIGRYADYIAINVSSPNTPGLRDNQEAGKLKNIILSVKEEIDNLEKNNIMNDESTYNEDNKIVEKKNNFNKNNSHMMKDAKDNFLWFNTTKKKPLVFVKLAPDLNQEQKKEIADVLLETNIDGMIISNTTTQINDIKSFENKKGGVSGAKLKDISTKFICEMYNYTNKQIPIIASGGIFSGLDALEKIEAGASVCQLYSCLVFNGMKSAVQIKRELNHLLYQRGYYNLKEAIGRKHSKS
How it was run: (§1)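 DCIP reduction read as absorbance decrease at 600 nm over 5 min. Enzyme preincubated 10 min with compound (DMSO stock diluted in assay buffer); reaction started with dihydroorotate, 500 μM final.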

Jurkat [6] = test: Selectivity ratio of IC50 for human Jurkat cells to IC50 for ICR mouse B cells
T-cell = test: Selectivity ratio of IC50 for mouse T cells to IC50 for ICR mouse B cells; type: functional
[7] = molecular target: T2, Dihydroorotate dehydrogenase (Plasmodium falciparum, UniProt Q54A96); test: Inhibition of Plasmodium falciparum DHODH expressed in Escherichia coli BL21 (DE3) using L-dihydroorotate as substrate after 10 mins by DCIP dye reduction assay; how it was run: as §1
T2 sequence (Q54A96 whole entry): T1 sequence (whole entry)

SMILES | pIC50 [3] | inhibition [5] [%] | pIC50 [7] | pIC50 [1] | pIC50 (Jurkat [2]) | pIC50 [4] | Ratio IC50 (Jurkat [6]) | Ratio IC50 (T-cell)
O=Cc1ccccc1/C=N/Nc1nc(-c2ccccc2)cs1 | 6.96 | < 20 |  | 4.85 | < 4.00 | 4.91 |  | 
COC(=O)c1ccc(Nc2nc(-c3ccc(Cl)cc3)c(C)s2)cc1 | 5.90 | < 20 |  | 4.89 | 4.80 | 4.88 |  | 
O=c1cc(-c2ccc(O)c(O)c2)oc2ccccc12 | 4.91 |  | 5.02 |  |  |  |  | 
Cc1ccccc1C(=O)Nc1cc(Cl)c(O)c(Cl)c1 | 4.79 | < 20 |  |  |  |  |  | 
Brc1ccc(-c2csc(N/N=C/c3ccccc3)n2)cc1 | 5.48 | < 20 |  | < 4.00 | 5.97 | < 4.00 |  | 
C/C(O)=C(\C#N)C(=O)Nc1ccc(C(F)(F)F)cc1 [TERIFLUNOMIDE] |  |  |  | 5.39 | 4.57 | 4.32 |  | 
CC1=NN(c2ccccc2)C(=O)/C1=C/c1ccc(-c2cccc(C(=O)O)c2)o1 | 5.56 | < 20 |  | < 4.00 | < 4.00 | 4.13 |  | 
CC(=O)c1sc(Nc2ccc(C)c(Cl)c2)nc1C | 6.03 |  | 6.12 | 5.33 | 5.27 | 5.02 |  | 
Oc1ccc(/C=N/c2cccc3ccccc23)c(O)c1 | 6.11 | < 20 |  | 4.95 | 4.58 | 4.63 |  | 
C/C=C/C[C@@H](C)[C@@H](O)[C@H]1C(=O)N[C@@H](CC)C(=O)N(C)CC(=O)N(C)[C@@H](CC(C)C)C(=O)N[C@@H](C(C)C)C(=O)N(C)[C@@H](CC(C)C)C(=O)N[C@@H](C)C(=O)N[C@H](C)C(=O)N(C)[C@@H](CC(C)C)C(=O)N(C)[C@@H](CC(C)C)C(=O)N(C)[C@@H](C(C)C)C(=O)N1C [CYCLOSPORINE] |  |  |  |  | < 5.00 |  |  | 
c1ccc2c(c1)Nc1nc3ccccc3nc1O2 | 4.74 | < 20 |  |  |  |  |  | 
Cc1ccc(C)c(/N=C/c2cccc(O)c2O)c1 | 4.75 | < 20 |  |  |  |  |  | 

Second part, led by results:

pIC50 [3] | inhibition [5] [%] | pIC50 [7] | SMILES | pIC50 [1] | pIC50 (Jurkat [2]) | pIC50 [4] | Ratio IC50 (Jurkat [6]) | Ratio IC50 (T-cell)
5.22 | < 20 |  | O=C(/C=C/c1ccc(O)c(C(=O)O)c1)c1ccc(Cl)cc1 | 5.75 | 4.34 | 4.52 | 26 | 17
5.17 | < 20 |  | COc1cccc(C(=O)Nc2nc3ccccc3s2)c1 | 4.79 | < 4.00 | < 4.00 |  | 
4.81 | < 20 |  | O=C(O)c1ccc(/C=N/c2cccc3ccccc23)cc1 |  |  |  |  | 
4.89 | < 20 |  | O=C(/C=C/c1ccc(F)cc1)Nc1ccccn1 |  |  |  |  | 
5.40 | < 20 |  | Oc1ccc(/N=C/c2ccc3ccccc3c2)cc1 | 5.00 | 4.34 | 5.02 |  | 
6.26 | < 20 |  | CCc1cccc(NC(=O)/C=C/c2ccc(Cl)c(Cl)c2)c1 | 4.95 | 4.52 | 5.08 |  | 
6.47 |  | 5.71 | O=C(Nc1nc2ccccc2s1)c1cccc(C(Cl)(Cl)Cl)c1 | 5.06 | 4.36 | 4.60 |  | 
5.74 |  | 5.33 | O=C(Nc1nc2ccccc2s1)c1ccc(Cl)cc1Cl | 4.70 | < 4.00 | 4.23 |  | 
